Source: ChEMBL document CHEMBL1138800, “Synthesis and biological evaluation of novel N6-[4-(substituted)sulfonamidophenylcarbamoyl]adenosine-5'-uronamides as A3 adenosine receptor agonists” (J Med Chem, 2004)
pIC50, pKi: −log10 of the molar value.

Tests used:
Adenosine receptor A3 [1] = biological target: T1, Adenosine receptor A3 (Homo sapiens, UniProt P0DMS8); assay: Inhibition of (10 uM) forskolin-mediated cAMP production in CHO cells expressing human Adenosine A3 receptor; format: functional, cell-based
T1 sequence (P0DMS8 whole entry): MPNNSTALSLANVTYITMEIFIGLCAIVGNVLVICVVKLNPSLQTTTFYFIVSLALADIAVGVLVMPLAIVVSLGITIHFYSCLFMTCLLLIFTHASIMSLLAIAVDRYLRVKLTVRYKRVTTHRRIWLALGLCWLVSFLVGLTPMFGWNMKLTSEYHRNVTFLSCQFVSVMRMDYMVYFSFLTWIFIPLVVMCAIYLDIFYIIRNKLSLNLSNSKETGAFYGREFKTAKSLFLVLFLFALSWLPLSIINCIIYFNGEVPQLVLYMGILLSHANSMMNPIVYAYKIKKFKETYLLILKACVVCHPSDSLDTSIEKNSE

Adenosine receptor A2a [2] = biological target: T2, Adenosine receptor A2a (Homo sapiens, UniProt P29274); assay: Displacement of [3H]CGS-21680 binding to Adenosine A2 receptor expressed in CHO cells; format: cell-based
T2 sequence (P29274 whole entry): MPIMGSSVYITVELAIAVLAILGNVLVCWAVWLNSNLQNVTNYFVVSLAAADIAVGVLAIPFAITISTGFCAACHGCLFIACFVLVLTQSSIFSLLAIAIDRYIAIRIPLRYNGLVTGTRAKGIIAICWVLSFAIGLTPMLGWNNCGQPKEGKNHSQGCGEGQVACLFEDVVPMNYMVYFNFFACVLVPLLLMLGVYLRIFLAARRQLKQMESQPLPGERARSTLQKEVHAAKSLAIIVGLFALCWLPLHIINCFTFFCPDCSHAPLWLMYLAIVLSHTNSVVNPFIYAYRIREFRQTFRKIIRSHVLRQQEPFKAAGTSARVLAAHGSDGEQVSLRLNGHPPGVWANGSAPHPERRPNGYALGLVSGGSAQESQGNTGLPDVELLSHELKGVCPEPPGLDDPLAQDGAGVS

Adenosine receptor A1 = biological target: T3, Adenosine receptor A1 (Homo sapiens, UniProt P30542); assay: Displacement of [3H]CHA binding to Adenosine A1 receptor expressed in CHO cells; format: cell-based
T3 sequence (P30542 whole entry): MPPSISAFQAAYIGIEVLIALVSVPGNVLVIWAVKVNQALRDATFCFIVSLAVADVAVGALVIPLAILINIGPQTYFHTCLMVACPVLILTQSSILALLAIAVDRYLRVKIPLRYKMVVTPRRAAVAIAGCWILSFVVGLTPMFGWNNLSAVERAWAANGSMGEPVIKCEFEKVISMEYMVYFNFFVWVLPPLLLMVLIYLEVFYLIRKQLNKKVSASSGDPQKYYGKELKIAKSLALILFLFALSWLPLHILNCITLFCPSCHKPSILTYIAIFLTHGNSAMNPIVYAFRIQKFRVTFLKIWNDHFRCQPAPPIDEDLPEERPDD
Summary of the method: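 Human A1-transfected CHO membranes (adenosine deaminase-treated), 50 µg protein, incubated 120 min at 25 °C in 50 mM Tris HCl pH 7.4 with 1 nM [3H]-CHA and 6-8 agonist concentrations; nonspecific binding with 10 µM CHA. Filtration through GF/B filters, scintillation counting; Ki from IC50 via Cheng-Prusoff; geometric mean with confidence limits.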

[3] = biological target: Adenosine receptors; A1 & A3 (Homo sapiens) (UniProt P30542+P0DMS8); assay: Ratio of binding affinity for Adenosine A1 and Adenosine A3 receptors; format: protein assay
[4] = biological target: Adenosine receptors; A2a & A3 (Homo sapiens) (UniProt P0DMS8+P29274); assay: Ratio of binding affinity for Adenosine A2A and Adenosine A3 receptors; format: protein assay
Sequence of Adenosine receptors; A2a & A3 (Homo sapiens) (P29274 whole entry, looked up, one chain of several): as the sequence (P29274 whole entry) above
Summary of the method: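 Ki ratio of two competition binding assays on adenosine deaminase-treated membranes of CHO cells expressing human receptors (50 µg protein). […] A3: 1 nM [125I]-AB-MECA, 120 min, 4 °C, duplicates. Filtration read-out; Ki by Cheng-Prusoff.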

Adenosine receptor A3 [5] = biological target: T1, Adenosine receptor A3; assay: Displacement of [125I]AB-MECA binding to Adenosine A3 receptor expressed in CHO cells; format: cell-based
Adenosine receptor A2a [6] = biological target: T2, Adenosine receptor A2a; assay: Inhibition of [3H]CGS-21680 binding to Adenosine A2A receptor expressed in CHO cells; format: cell-based; design: concentration or dose not given beside the values; settings: concentration not given here

| pIC50 (Adenosine receptor A3 [1]) | pKi (Adenosine receptor A2a [2]) | pKi (Adenosine receptor A1) | Ratio [3] | Ratio [4] | pKi (Adenosine receptor A3 [5]) | inhibition (Adenosine receptor A2a [6]) | Structure (SMILES) |
| --- | --- | --- | --- | --- | --- | --- | --- |
| 7.09 | 7.02 | 7.52 | 2.03 | 6.43 | 7.83 |  | CCNC(=O)[C@H]1O[C@@H](n2cnc3c(NC(=O)Nc4ccc(S(N)(=O)=O)cc4)ncnc32)C(O)C1O (single isomer, unassigned) |
|  | < 6.00 | 6.38 | 17.3 |  | 7.62 | 19% | CCNC(=O)[C@H]1OC(n2cnc3c(NC(=O)Nc4ccc(S(=O)(=O)NC5CCCC5)cc4)ncnc32)C(O)C1O (single isomer, unassigned) |
|  | < 6.00 | 6.46 |  |  |  | 25% | CCNC(=O)[C@H]1OC(n2cnc3c(NC(=O)Nc4ccc(S(=O)(=O)NC5CCCCC5)cc4)ncnc32)C(O)C1O (single isomer, unassigned) |
|  | < 6.00 | 6.62 | 7.5 |  | 7.46 | 31% | CCNC(=O)[C@H]1OC(n2cnc3c(NC(=O)Nc4ccc(S(=O)(=O)NC56CC7CC(CC(C7)C5)C6)cc4)ncnc32)C(O)C1O (single isomer, unassigned) |
|  | < 6.00 | 6.60 | 10.9 |  | 7.64 | 34% | CCNC(=O)[C@H]1OC(n2cnc3c(NC(=O)Nc4ccc(S(=O)(=O)NCC)cc4)ncnc32)C(O)C1O (single isomer, unassigned) |
|  | < 6.00 | 6.55 |  |  |  | 21% | CCNC(=O)[C@H]1OC(n2cnc3c(NC(=O)Nc4ccc(S(=O)(=O)N(C)C)cc4)ncnc32)C(O)C1O (single isomer, unassigned) |
|  | < 6.00 |  |  |  | 7.66 | 23% | CCNC(=O)[C@H]1OC(n2cnc3c(NC(=O)Nc4ccc(S(=O)(=O)N5CCCC5)cc4)ncnc32)C(O)C1O (single isomer, unassigned) |
|  | < 6.00 | 6.46 | 25 |  | 7.85 | 15% | CCCN(CCC)S(=O)(=O)c1ccc(NC(=O)Nc2ncnc3c2ncn3C2O[C@H](C(=O)NCC)C(O)C2O)cc1 (single isomer, unassigned) |
|  | < 6.00 | 6.55 |  |  |  | 34% | CCNC(=O)[C@H]1OC(n2cnc3c(NC(=O)Nc4ccc(S(=O)(=O)Nc5ccc(OC)cc5)cc4)ncnc32)C(O)C1O (single isomer, unassigned) |
| 7.38 | < 6.00 |  |  |  | 8.00 | 10% | C=CCN(C)S(=O)(=O)c1ccc(NC(=O)Nc2ncnc3c2ncn3C2O[C@H](C(=O)NCC)C(O)C2O)cc1 (single isomer, unassigned) |
| 7.19 | < 6.00 | 6.42 | 38 |  | 8.00 | 15% | C=CCN(CC=C)S(=O)(=O)c1ccc(NC(=O)Nc2ncnc3c2ncn3C2O[C@H](C(=O)NCC)C(O)C2O)cc1 (single isomer, unassigned) |

The next lines start with the compound.

| Structure (SMILES) | pIC50 (Adenosine receptor A3 [1]) | pKi (Adenosine receptor A2a [2]) | pKi (Adenosine receptor A1) | Ratio [3] | Ratio [4] | pKi (Adenosine receptor A3 [5]) | inhibition (Adenosine receptor A2a [6]) |
| --- | --- | --- | --- | --- | --- | --- | --- |
| CCCCCNS(=O)(=O)c1ccc(NC(=O)Nc2ncnc3c2ncn3C2O[C@H](C(=O)NCC)C(O)C2O)cc1 (single isomer, unassigned) |  | < 6.00 | 6.35 | 5.56 |  | 7.10 | 32% |
| CCNC(=O)[C@H]1OC(n2cnc3c(NC(=O)Nc4ccc(S(=O)(=O)NC(C)(C)C)cc4)ncnc32)C(O)C1O (single isomer, unassigned) |  | < 6.00 | 6.60 | 12.5 |  | 7.70 | 32% |
| CCNC(=O)[C@H]1OC(n2cnc3c(NC(=O)Nc4ccc(S(=O)(=O)N5CCCCC5)cc4)ncnc32)C(O)C1O (single isomer, unassigned) |  | < 6.00 |  |  |  |  | 15% |
| CCNC(=O)[C@H]1OC(n2cnc3c(NC(=O)Nc4ccc(S(=O)(=O)N(CCCl)CCCl)cc4)ncnc32)C(O)C1O (single isomer, unassigned) |  | < 6.00 | 6.14 | 31.7 |  | 7.64 | 27% |
| CCNC(=O)[C@H]1OC(n2cnc3c(NC(=O)Nc4ccc(S(=O)(=O)N5CC=CC5)cc4)ncnc32)C(O)C1O (single isomer, unassigned) |  | < 6.00 | 6.60 | 13.2 |  | 7.72 | 17% |
| CCNC(=O)[C@H]1OC(n2cnc3c(NC(=O)Nc4ccc(S(=O)(=O)N5CCOCC5)cc4)ncnc32)C(O)C1O (single isomer, unassigned) |  | < 6.00 | 6.14 | 36.2 |  | 7.70 | 20% |
| CCNC(=O)[C@H]1OC(n2cnc3c(NC(=O)Nc4ccc(S(=O)(=O)N(CC)CC)cc4)ncnc32)C(O)C1O (single isomer, unassigned) |  | < 6.00 |  |  |  |  | 28% |
| CCNC(=O)[C@H]1OC(n2cnc3c(NC(=O)Nc4ccc(S(=O)(=O)NCc5ccccc5)cc4)ncnc32)C(O)C1O (single isomer, unassigned) |  | < 6.00 | 6.52 |  |  |  | 30% |
| CCCNS(=O)(=O)c1ccc(NC(=O)Nc2ncnc3c2ncn3C2O[C@H](C(=O)NCC)C(O)C2O)cc1 (single isomer, unassigned) |  | < 6.00 | 6.54 | 11.6 |  | 7.60 | 31% |
| CCNC(=O)[C@H]1OC(n2cnc3c(NC(=O)Nc4ccc(S(=O)(=O)N(C)C(C)C)cc4)ncnc32)C(O)C1O (single isomer, unassigned) |  |  |  |  |  |  | 13% |
